Measurements: ChEMBL document CHEMBL3774362, “Design, synthesis, and evaluation of 2-piperidone derivatives for the inhibition of β-amyloid aggregation and inflammation mediated neurotoxicity” (Bioorg Med Chem, 2016)
Values belong to the compound of their own block, whether it stands above or below them. Calls of active or inactive are those of the source. No cut-off for these calls is given here.

Assays:
[1] = target: Amyloid-beta precursor protein (Homo sapiens) (UniProt P05067); assay: Inhibition of Amyloid beta (1 to 42) (unknown origin) self aggregation at 20 uM for 24 hrs by Thioflavin T-based fluorometric assay
How it was run: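 Aβ1–42 was HFIP-pretreated and dissolved in DMSO to a 200 μM stock. It was mixed with compound in PBS pH 7.4, compound final 20 μM. Incubation was 24 h at room temperature with shaking. 5 μM ThT in 50 mM glycine–NaOH pH 8.5 was then added. Fluorescence was read at ex 435 nm / em 490 nm. Mean ± SD of three independent measurements, each in duplicate.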

BV-2 [2] = assay: Neuroprotective activity in mouse BV2 cells assessed as inhibition of LPS-stimulated IL-1beta production preincubated for 3 hrs followed by LPS treatment for 12 hrs by ELISA; format: functional, cell-based
How it was run: (§1)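 BV-2 microglia were seeded 2 × 10^4 cells/well and pretreated 3 h with compound at 0.0016, 0.008, 0.04, 0.2 and 1 μmol/L. They were then stimulated with LPS (1 μg/mL) for 12 h. Clarified supernatants were assayed by ELISA for the named cytokine.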

BV-2 [3] = assay: Neuroprotective activity in mouse BV2 cells assessed as inhibition of LPS-stimulated IL6 production preincubated for 3 hrs followed by LPS treatment for 12 hrs by ELISA; format: functional, cell-based; how it was run: as §1
BV-2 [4] = assay: Neuroprotective activity in mouse BV2 cells assessed as inhibition of LPS-stimulated TNFalpha production preincubated for 3 hrs followed by LPS treatment for 12 hrs by ELISA; format: functional, cell-based; how it was run: as §1
[5] = target: Amyloid-beta precursor protein (Homo sapiens) (UniProt P05067); assay: Inhibition of Amyloid beta (1 to 42) (unknown origin) self aggregation for 24 hrs by Thioflavin T-based fluorometric assay
[6] = target: Myeloid differentiation primary response protein MyD88 (Homo sapiens) (UniProt Q99836); assay: Inhibition of Flag-tagged MyD88-HA-tagged MyD88 (unknown origin) homodimerization transfected in HEK293 cells after 7 hrs by Co-immunoprecipitation assay; format: cell-based
How it was run: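 HEK293 cells were seeded at 9 × 10^5/well and transfected with Flag-MyD88 and HA-MyD88 plasmids. Compound was added 7 h after transfection at 10 and 40 μM. Cells were harvested 24 h post-transfection and lysed in RIPA. Lysates were precleared with protein A/G beads and immunoprecipitated with anti-HA on A/G beads at 4 °C. Captured Flag-MyD88 was detected by western blot.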

SH-SY5Y [7] = assay: Neuroprotective activity against LPS-stimulated toxicity in human SH-SY5Y cells using compound-conditioned media from LPS-stimulated BV2 cells by MTT assay; format: functional, cell-based
How it was run: (§2)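 BV-2 cells were seeded 2 × 10^4/well and pretreated 3 h with compound at 0.2, 1 and 5 μM. They were then stimulated 12 h with LPS 1 μg/mL, and the supernatant was clarified as conditioned medium. SH-SY5Y cells were seeded 5 × 10^3/well, grown 24 h and serum-starved overnight, then exposed to the conditioned medium. Viability was read by MTT at 490 nm. Mean ± SD of three independent experiments.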

[8] = Cytotoxicity against mouse BV2 cells assessed as cell viability at 0.008 to 5 umol/L by MTT assay in presence of LPS; format: cell-based; conditions: bv-2
How it was run: (§3)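 BV-2 murine microglia kept in DMEM-H with 10% FBS at 37 °C, 5% CO2. Cells seeded 1 × 10^4 cells/well and cultured 24 h. Compound then added at 0.008, 0.04, 0.2, 1 and 5 μmol/L, with or without LPS. Viability read by MTT as absorbance at 490 nm.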

[9] = target: Amyloid-beta precursor protein (Homo sapiens) (UniProt P05067); assay: Inhibition of Amyloid beta (1 to 42 residues) (unknown origin) assessed as no fibril formation at 50 uM after 4 days by atomic force microscopic analysis
How it was run: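 Aβ1–42 was pretreated with HFIP and taken up in DMSO. It was incubated in PBS pH 7.4 for 4 days at 30 °C, with or without compound. Final concentrations were 25 μM peptide and 50 μM compound. 10 μL aliquots were deposited on mica for 10 min, rinsed with water and dried under nitrogen. Samples were imaged by tapping-mode AFM.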

[10] = Cytotoxicity against mouse BV2 cells assessed as cell viability at 5 uM by MTT assay; format: cell-based; conditions: bv-2, 5 µM; how it was run: as §3
SH-SY5Y [11] = assay: Cytotoxicity against human SH-SY5Y cells at 5 uM by MTT assay; format: cell-based
How it was run: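 SH-SY5Y (DMEM/F-12, 10% FBS, 37 °C, 5% CO2) seeded 1 × 10^4 cells/well, grown 24 h, then exposed to compound at 0.04, 0.2, 1 and 5 μmol/L for 24 h. MTT added for a further 4 h; absorbance read at 490 nm. Mean ± SD of three independent experiments.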

SH-SY5Y [12] = assay: Neuroprotective activity against LPS-induced toxicity in human SH-SY5Y cells assessed as cell viability using compound-conditioned media from LPS-stimulated BV2 cells at 5 uM by MTT assay; format: functional; how it was run: as §2

Chain of Amyloid-beta precursor protein (Homo sapiens) (P05067 whole entry, the tested form may be a part): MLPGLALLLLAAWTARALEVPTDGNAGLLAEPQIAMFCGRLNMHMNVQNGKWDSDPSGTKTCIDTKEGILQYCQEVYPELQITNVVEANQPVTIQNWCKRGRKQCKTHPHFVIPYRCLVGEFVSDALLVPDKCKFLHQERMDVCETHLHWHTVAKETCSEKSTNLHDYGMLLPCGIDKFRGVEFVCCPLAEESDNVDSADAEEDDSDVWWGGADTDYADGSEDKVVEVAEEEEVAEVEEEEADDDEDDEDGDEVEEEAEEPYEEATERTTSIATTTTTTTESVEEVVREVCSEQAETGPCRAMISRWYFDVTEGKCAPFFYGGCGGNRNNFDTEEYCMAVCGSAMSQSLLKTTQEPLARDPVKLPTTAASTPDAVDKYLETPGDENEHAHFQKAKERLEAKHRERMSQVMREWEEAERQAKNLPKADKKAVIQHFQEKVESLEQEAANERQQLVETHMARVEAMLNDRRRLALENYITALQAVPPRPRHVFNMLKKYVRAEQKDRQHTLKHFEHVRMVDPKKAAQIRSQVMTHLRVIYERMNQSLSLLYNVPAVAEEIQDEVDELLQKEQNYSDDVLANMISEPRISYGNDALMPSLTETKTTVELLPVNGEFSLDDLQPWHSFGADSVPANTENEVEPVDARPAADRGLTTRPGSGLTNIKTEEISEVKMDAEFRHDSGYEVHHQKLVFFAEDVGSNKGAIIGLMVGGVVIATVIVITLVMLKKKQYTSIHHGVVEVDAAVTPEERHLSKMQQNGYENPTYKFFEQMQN
Chain of Myeloid differentiation primary response protein MyD88 (Homo sapiens) (Q99836 whole entry): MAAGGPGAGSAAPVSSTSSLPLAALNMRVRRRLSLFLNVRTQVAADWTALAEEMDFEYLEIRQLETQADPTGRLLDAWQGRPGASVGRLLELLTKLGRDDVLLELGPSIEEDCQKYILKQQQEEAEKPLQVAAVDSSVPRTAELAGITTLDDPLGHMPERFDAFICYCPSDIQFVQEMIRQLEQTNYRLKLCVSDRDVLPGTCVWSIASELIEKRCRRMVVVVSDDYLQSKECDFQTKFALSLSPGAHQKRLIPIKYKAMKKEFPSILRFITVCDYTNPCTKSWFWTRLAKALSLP

SMILES: COC(=O)c1ccc(CN2C(=O)C[C@@H](c3ccccc3)[C@H]([N+](=O)[O-])[C@H]2c2ccc(O)cc2)cc1 (racemic)
inhibition [1]: 36.3%

SMILES: COc1cc(OC)cc([C@@H]2CC(=O)N(Cc3ccccc3)[C@H](c3ccc(O)cc3)[C@H]2[N+](=O)[O-])c1 (racemic)
inhibition [1]: 55%

SMILES: COc1cc([C@@H]2[C@@H]([N+](=O)[O-])[C@H](c3ccccc3Cl)CC(=O)N2Cc2ccccc2)ccc1O (racemic)
inhibition [1]: 11.8%

SMILES: O=C1C[C@@H](c2ccccc2)[C@H]([N+](=O)[O-])[C@@H](c2ccc(O)cc2)N1Cc1ccc(F)cc1 (racemic)
inhibition [1]: 6.39%

SMILES: COc1cc(OC)cc([C@@H]2CC(=O)N(Cc3cccnc3)[C@H](c3ccc(O)cc3)[C@H]2[N+](=O)[O-])c1 (racemic)
inhibition [1]: 54%

SMILES: O=C1C[C@@H](c2ccccc2)[C@H]([N+](=O)[O-])[C@@H](c2ccc(O)cc2)N1Cc1cccnc1 (racemic)
inhibition [5]: Dose-dependent effect
inhibition [1]: 43.3%

SMILES: COc1cc(OC)cc([C@@H]2CC(=O)N(Cc3ccc(OC)c(OC)c3)[C@H](c3ccc(O)cc3)[C@H]2[N+](=O)[O-])c1 (racemic)
inhibition [6]: Dose-dependent effect
Activity (BV-2 [2]): Dose-dependent effect
IC50 (BV-2 [2]): 210 nM
Activity (SH-SY5Y [7]): Dose-dependent effect
Activity (BV-2 [3]): Dose-dependent effect
IC50 (BV-2 [3]): 30 nM
Activity [8]: Non-toxic
inhibition [5]: Dose-dependent effect
Activity (BV-2 [4]): Dose-dependent effect
IC50 (BV-2 [4]): 80 nM
inhibition [9]: Active
Activity [10]: Non-toxic
inhibition [1]: 59.1%
Activity (SH-SY5Y [11]): Non-toxic
Activity (SH-SY5Y [12]): 82.92%

SMILES: O=C1C[C@@H](c2ccccc2Cl)[C@H]([N+](=O)[O-])[C@@H](c2ccc(O)cc2)N1Cc1ccccc1 (racemic)
inhibition [1]: 11.2%

SMILES: O=C1C[C@@H](c2ccccc2Cl)[C@H]([N+](=O)[O-])[C@@H](c2ccc(O)cc2)N1Cc1cccnc1 (racemic)
inhibition [1]: 41.6%

SMILES: COC(=O)c1ccc(CN2C(=O)C[C@@H](c3ccccc3Cl)[C@H]([N+](=O)[O-])[C@H]2c2ccc(O)cc2)cc1 (racemic)
Activity (BV-2 [2]): Dose-dependent effect
IC50 (BV-2 [2]): 3490 nM
Activity (BV-2 [3]): Dose-dependent effect
IC50 (BV-2 [3]): 80 nM
Activity (BV-2 [4]): Dose-dependent effect
IC50 (BV-2 [4]): 90 nM
inhibition [1]: 33.1%

SMILES: O=C1C[C@@H](c2ccccc2)[C@H]([N+](=O)[O-])[C@@H](c2ccc(O)cc2)N1Cc1ccccc1 (racemic)
inhibition [1]: 43.6%

Continued, in another order:

inhibition [1]: 46.1%
SMILES: COc1ccc(CN2C(=O)C[C@@H](c3ccccc3)[C@H]([N+](=O)[O-])[C@H]2c2ccc(O)cc2)cc1 (racemic)

inhibition [1]: 51.7%
SMILES: COc1cccc(CN2C(=O)C[C@@H](c3ccccc3)[C@H]([N+](=O)[O-])[C@H]2c2ccc(O)cc2)c1 (racemic)

inhibition [1]: 44.1%
SMILES: Cc1ccc([C@@H]2CC(=O)N(Cc3ccccc3)[C@H](c3ccc(O)cc3)[C@H]2[N+](=O)[O-])cc1 (racemic)

inhibition [1]: 30.6%
SMILES: COc1ccc(CN2C(=O)C[C@@H](c3ccc(C)cc3)[C@H]([N+](=O)[O-])[C@H]2c2ccc(O)cc2)cc1 (racemic)

IC50 (BV-2 [2]): 850 nM
IC50 (BV-2 [3]): 170 nM
IC50 (BV-2 [4]): 20 nM
inhibition [1]: 56.9%
SMILES: COc1cccc(CN2C(=O)C[C@@H](c3cc(OC)cc(OC)c3)[C@H]([N+](=O)[O-])[C@H]2c2ccc(O)cc2)c1 (racemic)
Activity (BV-2 [2]): Dose-dependent effect
Activity (BV-2 [3]): Dose-dependent effect
Activity (BV-2 [4]): Dose-dependent effect

inhibition [1]: 46.1%
SMILES: Cc1ccc(CN2C(=O)C[C@@H](c3ccccc3Cl)[C@H]([N+](=O)[O-])[C@H]2c2ccc(O)cc2)cc1 (racemic)

inhibition [1]: 50%
SMILES: COc1cccc(CN2C(=O)C[C@@H](c3ccccc3Cl)[C@H]([N+](=O)[O-])[C@H]2c2ccc(O)cc2)c1 (racemic)

inhibition [1]: 28.7%
SMILES: COc1ccc(CN2C(=O)C[C@@H](c3ccccc3Cl)[C@H]([N+](=O)[O-])[C@H]2c2ccc(O)cc2)cc1 (racemic)

inhibition [1]: 49.2%
SMILES: COc1ccc(CN2C(=O)C[C@@H](c3ccccc3)[C@H]([N+](=O)[O-])[C@H]2c2ccc(O)cc2)cc1OC (racemic)

inhibition [1]: 39.9%
SMILES: Cc1ccc(CN2C(=O)C[C@@H](c3ccccc3)[C@H]([N+](=O)[O-])[C@H]2c2ccc(O)cc2)cc1 (racemic)

inhibition [1]: 42.1%
SMILES: Cc1ccc(CN2C(=O)C[C@@H](c3ccc(C)cc3)[C@H]([N+](=O)[O-])[C@H]2c2ccc(O)cc2)cc1 (racemic)

inhibition [1]: 48.9%
SMILES: COc1cccc(CN2C(=O)C[C@@H](c3ccc(C)cc3)[C@H]([N+](=O)[O-])[C@H]2c2ccc(O)cc2)c1 (racemic)
